According to ChEMBL document CHEMBL4340551, “Design, synthesis and preliminary bioactivity studies of indomethacin derivatives as Bcl-2/Mcl-1 dual inhibitors” (Bioorg Med Chem, 2019):

Legend:
[1] = biological target: T1, Apoptosis regulator Bcl-2 (Homo sapiens, UniProt P10415); assay: Inhibition of 5-FAM-tagged Bid-BH3 peptide binding to Bcl2 (unknown origin) by fluorescence polarization assay
[2] = biological target: T1, Apoptosis regulator Bcl-2; assay: Potency index, ratio of Ki for WL276 to Ki for test compound for inhibition of 5-FAM-tagged Bid-BH3 peptide binding to Bcl2 (unknown origin) by fluorescence polarization assay
[3] = biological target: T1, Apoptosis regulator Bcl-2; assay: Potency index, ratio of Ki for UMI77 to Ki for test compound for inhibition of 5-FAM-tagged Bid-BH3 peptide binding to Bcl2 (unknown origin) by fluorescence polarization assay
Bcl-2-like protein 1 = Bcl-2-like protein 1 (Homo sapiens, UniProt Q07817); assay: Inhibition of 5-FAM-tagged Bid-BH3 peptide binding to Bcl-XL (unknown origin) by fluorescence polarization assay
Bcl-2-like protein 1, sequence (Q07817 whole entry): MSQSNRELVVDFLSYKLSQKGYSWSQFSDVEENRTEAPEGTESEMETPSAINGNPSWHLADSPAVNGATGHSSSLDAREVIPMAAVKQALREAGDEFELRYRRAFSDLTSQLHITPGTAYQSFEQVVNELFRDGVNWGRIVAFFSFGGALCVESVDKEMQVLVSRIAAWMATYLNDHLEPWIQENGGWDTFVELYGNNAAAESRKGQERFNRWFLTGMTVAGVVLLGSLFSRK
How it was run: (§1)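 Competitive fluorescence polarization in which compounds displace labelled Bid-BH3 peptide from the Bcl-2 family protein, read as a fall in mP. IC50 taken from mP versus concentration. Ki calculated from IC50, Kd, and the peptide and protein concentrations.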

[4] = biological target: Induced myeloid leukemia cell differentiation protein Mcl-1 (Homo sapiens, UniProt Q07820); assay: Inhibition of 5-FAM-tagged Bid-BH3 peptide binding to Mcl1 (unknown origin) by fluorescence polarization assay; how it was run: as §1
Induced myeloid leukemia cell differentiation protein Mcl-1, sequence (Q07820 whole entry): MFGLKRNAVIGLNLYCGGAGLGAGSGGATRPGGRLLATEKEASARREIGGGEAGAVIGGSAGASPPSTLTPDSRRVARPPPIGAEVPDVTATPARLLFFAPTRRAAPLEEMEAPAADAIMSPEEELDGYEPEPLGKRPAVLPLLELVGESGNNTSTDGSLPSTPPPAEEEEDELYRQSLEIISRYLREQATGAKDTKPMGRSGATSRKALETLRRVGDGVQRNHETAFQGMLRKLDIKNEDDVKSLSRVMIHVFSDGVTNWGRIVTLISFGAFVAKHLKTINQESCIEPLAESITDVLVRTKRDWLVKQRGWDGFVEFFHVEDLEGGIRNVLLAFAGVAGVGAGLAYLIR

PC-3 = assay: Antiproliferative activity against human PC3 cells assessed as reduction in cell growth incubated for 48 hrs by MTT assay; format: functional, cell-based; conditions: PC-3, 48 h
How it was run: (§2)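 PC-3, Jurkat and K562 cells grown in RPMI 1640 with 10% FBS at 37°C, 5% CO2. Cells seeded at 2000-4000 per well and left 8 h before compound addition at a range of concentrations. Exposure 48 h, then 0.5% MTT solution for 4 h. Formazan dissolved in DMSO and absorbance read at 570 nm. IC50 derived from concentrations and inhibitory ratios.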

Jurkat [5] = assay: Antiproliferative activity against human Jurkat cells assessed as reduction in cell growth incubated for 48 hrs by MTT assay; format: functional, cell-based; how it was run: as §2
K562 = assay: Antiproliferative activity against human K562 cells assessed as reduction in cell growth incubated for 48 hrs by MTT assay; format: functional, cell-based; conditions: K562, 48 h; how it was run: as §2
[6] = biological target: T1, Apoptosis regulator Bcl-2; assay: Inhibition of 5-FAM-tagged Bid-BH3 peptide binding to Bcl2 (unknown origin) at 100 uM by fluorescence polarization assay relative to untreated control
Jurkat [7] = assay: Induction of apoptosis in human Jurkat cells assessed as viable cells level at 20 uM incubated for 48 hrs by annexin-V/FITC and propidium iodide staining based flow cytometry (reference value: 86.5%); format: functional
Jurkat [8] = assay: Induction of apoptosis in human Jurkat cells assessed as early apoptotic cells level at 20 uM incubated for 48 hrs by annexin-V/FITC and propidium iodide staining based flow cytometry (reference value: 7.02%); format: functional
Jurkat [9] = assay: Induction of apoptosis in human Jurkat cells assessed as late apoptotic cells level at 20 uM incubated for 48 hrs by annexin-V/FITC and propidium iodide staining based flow cytometry (reference value: 6.29%); format: functional
Jurkat [10] = assay: Induction of apoptosis in human Jurkat cells assessed as necrotic cells level at 20 uM incubated for 48 hrs by annexin-V/FITC and propidium iodide staining based flow cytometry (reference value: 6.29%); format: functional
Jurkat [11] = assay: Induction of apoptosis in human Jurkat cells assessed as viable cells level at 40 uM incubated for 48 hrs by annexin-V/FITC and propidium iodide staining based flow cytometry (reference value: 86.5%); format: functional
Jurkat [12] = assay: Induction of apoptosis in human Jurkat cells assessed as early apoptotic cells level at 40 uM incubated for 48 hrs by annexin-V/FITC and propidium iodide staining based flow cytometry (reference value: 7.02%); format: functional
Jurkat [13] = assay: Induction of apoptosis in human Jurkat cells assessed as late apoptotic cells level at 40 uM incubated for 48 hrs by annexin-V/FITC and propidium iodide staining based flow cytometry (reference value: 6.29%); format: functional
Jurkat [14] = assay: Induction of apoptosis in human Jurkat cells assessed as necrotic cells level at 40 uM incubated for 48 hrs by annexin-V/FITC and propidium iodide staining based flow cytometry (reference value: 6.29%); format: functional

T1 sequence (P10415 whole entry): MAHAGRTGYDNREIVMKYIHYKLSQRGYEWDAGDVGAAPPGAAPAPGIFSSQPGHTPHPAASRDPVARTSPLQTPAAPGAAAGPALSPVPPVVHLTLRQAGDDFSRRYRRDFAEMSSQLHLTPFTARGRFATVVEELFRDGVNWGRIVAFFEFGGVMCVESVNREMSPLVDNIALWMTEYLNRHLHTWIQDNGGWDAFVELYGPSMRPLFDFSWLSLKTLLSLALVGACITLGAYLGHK

Row | SMILES | Ki ([1]; read-out: Ki) [nM] | Ratio Ki [2] | Ratio Ki [3] | other results
1 | COc1ccc2c(c1)c(CC(=O)NCC(=O)NS(=O)(=O)c1ccc(Br)cc1)c(C)n2C(=O)c1ccc(Cl)cc1 | – | – | – | Ki [1]: Not Active
2 | COc1ccc2c(c1)c(CC(=O)N[C@@H](C)C(=O)NS(=O)(=O)c1ccc(Cl)c([N+](=O)[O-])c1)c(C)n2C(=O)c1ccc(Cl)cc1 | – | – | – | Ki [1]: Not Active
3 | COc1ccc2c(c1)c(CC(=O)N[C@@H](Cc1ccc(OCc3ccc([N+](=O)[O-])cc3)cc1)C(=O)NS(=O)(=O)c1ccc(Br)cc1)c(C)n2C(=O)c1ccc(Cl)cc1 | 630 | 2 to 3 | 5 to 6 | –
4 | O=C(O)CSc1cc(NS(=O)(=O)c2ccc(Br)cc2)c2ccccc2c1O | 2900 | – | – | Ki (Bcl-2-like protein 1; read-out: Ki): 7.85 µM; Ki [4]: 180 nM
5 | COc1ccc2c(c1)c(CC(=O)N[C@@H](Cc1ccc(OCc3cccc(C#N)c3)cc1)C(=O)NS(=O)(=O)c1ccc(Cl)c([N+](=O)[O-])c1)c(C)n2C(=O)c1ccc(Cl)cc1 | 440 | 2 to 3 | 5 to 6 | Ki (Bcl-2-like protein 1): Not Active; Ki [4]: 480 nM; IC50 (PC-3): 38.2 µM; IC50 (Jurkat [5]): 55.2 µM; IC50 (K562): 51.6 µM
6 | COc1ccc2c(c1)c(CC(=O)N[C@@H](Cc1ccc(OCc3cccc(C)c3)cc1)C(=O)NS(=O)(=O)c1ccc(Cl)c([N+](=O)[O-])c1)c(C)n2C(=O)c1ccc(Cl)cc1 | 430 | 2 to 3 | 5 to 6 | Ki (Bcl-2-like protein 1): Not Active; Ki [4]: 490 nM; IC50 (PC-3): 28.6 µM; IC50 (Jurkat [5]): 30.3 µM; IC50 (K562): 38.8 µM
7 | COc1ccc2c(c1)c(CC(=O)N[C@@H](Cc1c[nH]c3ccccc13)C(=O)NS(=O)(=O)c1ccc(Cl)c([N+](=O)[O-])c1)c(C)n2C(=O)c1ccc(Cl)cc1 | > 5000 | – | – | –
8 | COc1ccc2c(c1)c(CC(=O)NCC(=O)NS(=O)(=O)c1ccc(Cl)c([N+](=O)[O-])c1)c(C)n2C(=O)c1ccc(Cl)cc1 | – | – | – | Ki [1]: Not Active; inhibition [6]: 94%
9 | CCCOc1ccc(C[C@H](NC(=O)Cc2c(C)n(C(=O)c3ccc(Cl)cc3)c3ccc(OC)cc23)C(=O)NS(=O)(=O)c2ccc(Cl)c([N+](=O)[O-])c2)cc1 | 1300 | – | – | –
10 | COc1cccc(COc2ccc(C[C@H](NC(=O)Cc3c(C)n(C(=O)c4ccc(Cl)cc4)c4ccc(OC)cc34)C(=O)NS(=O)(=O)c3ccc(Cl)c([N+](=O)[O-])c3)cc2)c1 | 480 | 2 to 3 | 5 to 6 | IC50 (PC-3): 31.7 µM; IC50 (Jurkat [5]): 35.9 µM; IC50 (K562): 36.2 µM
11 | COc1ccc2c(c1)c(CC(=O)N[C@@H](Cc1ccc(OCc3ccc4ccccc4c3)cc1)C(=O)NS(=O)(=O)c1ccc(Cl)c([N+](=O)[O-])c1)c(C)n2C(=O)c1ccc(Cl)cc1 | 560 | 2 to 3 | 5 to 6 | –
12 | COc1ccc2c(c1)c(CC(=O)N[C@H](C(=O)NS(=O)(=O)c1ccc(Cl)c([N+](=O)[O-])c1)C(C)C)c(C)n2C(=O)c1ccc(Cl)cc1 | – | – | – | Ki [1]: Not Active
13 | COc1ccc2c(c1)c(CC(=O)N[C@@H](Cc1ccccc1)C(=O)NS(=O)(=O)c1ccc(Cl)c([N+](=O)[O-])c1)c(C)n2C(=O)c1ccc(Cl)cc1 | > 5000 | – | – | –
14 | COc1ccc(C[C@H](NC(=O)Cc2c(C)n(C(=O)c3ccc(Cl)cc3)c3ccc(OC)cc23)C(=O)NS(=O)(=O)c2ccc(Cl)c([N+](=O)[O-])c2)cc1 | > 5000 | – | – | –
15 | COc1ccc2c(c1)c(CC(=O)N[C@@H](CCSC)C(=O)NS(=O)(=O)c1ccc(Cl)c([N+](=O)[O-])c1)c(C)n2C(=O)c1ccc(Cl)cc1 | > 5000 | – | – | –
16 | COc1ccc2c(c1)c(CC(=O)N[C@@H](Cc1ccc(OCc3ccccc3Br)cc1)C(=O)NS(=O)(=O)c1ccc(Cl)c([N+](=O)[O-])c1)c(C)n2C(=O)c1ccc(Cl)cc1 | 450 | 2 to 3 | 5 to 6 | Ki (Bcl-2-like protein 1): Not Active; Ki [4]: 520 nM; IC50 (PC-3): 36.1 µM; IC50 (Jurkat [5]): 34 µM; IC50 (K562): 41.5 µM
17 | COc1ccc2c(c1)c(CC(=O)N[C@@H](Cc1ccc(Br)cc1)C(=O)NS(=O)(=O)c1ccc(Cl)c([N+](=O)[O-])c1)c(C)n2C(=O)c1ccc(Cl)cc1 | 590 | – | – | –
18 | COc1ccc2c(c1)c(CC(=O)N[C@@H](Cc1ccccc1)C(=O)NS(=O)(=O)c1ccccc1)c(C)n2C(=O)c1ccc(Cl)cc1 | – | – | – | Ki [1]: Not Active
19 | COc1ccc2c(c1)c(CC(=O)N[C@@H](Cc1ccccc1)C(=O)NS(=O)(=O)c1ccc(Br)cc1)c(C)n2C(=O)c1ccc(Cl)cc1 | > 5000 | – | – | –
20 | Cc1ccc(S(=O)(=O)NC(=O)[C@H](Cc2ccccc2)N2C(=O)/C(=C/c3ccc(-c4ccccc4)cc3)SC2=S)cc1 | 1500 | – | – | Ki (Bcl-2-like protein 1; read-out: Ki): 1.3 µM; Ki [4]: 1100 nM; IC50 (Jurkat [5]): 31.8 µM; IC50 (K562): 42.3 µM; Activity (Jurkat [7]): 70.7%; Activity (Jurkat [8]): 15.5%; Activity (Jurkat [9]): 13.6%; Activity (Jurkat [10]): 0.22%; Activity (Jurkat [11]): 65.5%; Activity (Jurkat [12]): 17.4%; Activity (Jurkat [13]): 16.8%; Activity (Jurkat [14]): 0.3%
21 | COc1ccc2c(c1)c(CC(=O)N[C@@H](Cc1ccc(OCc3ccccc3)cc1)C(=O)NS(=O)(=O)c1ccc(Br)cc1)c(C)n2C(=O)c1ccc(Cl)cc1 | 530 | 2 to 3 | 5 to 6 | –
22 | COc1ccc2c(c1)c(CC(=O)N[C@@H](Cc1ccc(OCc3ccccc3C#N)cc1)C(=O)NS(=O)(=O)c1ccc(Cl)c([N+](=O)[O-])c1)c(C)n2C(=O)c1ccc(Cl)cc1 | 670 | 2 to 3 | 5 to 6 | –
23 | COc1ccc2c(c1)c(CC(=O)N[C@@H](Cc1ccc(OCc3ccc(C#N)cc3)cc1)C(=O)NS(=O)(=O)c1ccc(Cl)c([N+](=O)[O-])c1)c(C)n2C(=O)c1ccc(Cl)cc1 | 470 | 2 to 3 | 5 to 6 | Ki (Bcl-2-like protein 1): Not Active; Ki [4]: 530 nM; IC50 (PC-3): 39.3 µM; IC50 (Jurkat [5]): 83.5 µM; IC50 (K562): 49.2 µM
24 | COc1ccc2c(c1)c(CC(=O)N[C@@H](CC(C)C)C(=O)NS(=O)(=O)c1ccc(Cl)c([N+](=O)[O-])c1)c(C)n2C(=O)c1ccc(Cl)cc1 | > 5000 | – | – | –
25 | CCC(C)[C@H](NC(=O)Cc1c(C)n(C(=O)c2ccc(Cl)cc2)c2ccc(OC)cc12)C(=O)NS(=O)(=O)c1ccc(Cl)c([N+](=O)[O-])c1 (some centres not stated) | 4900 | – | – | –
26 | COc1ccc2c(c1)c(CC(=O)N[C@@H](Cc1ccc(OCc3ccc(C)cc3)cc1)C(=O)NS(=O)(=O)c1ccc(Cl)c([N+](=O)[O-])c1)c(C)n2C(=O)c1ccc(Cl)cc1 | 560 | 2 to 3 | 5 to 6 | –
27 | COc1ccc2c(c1)c(CC(=O)N[C@@H](Cc1ccc(OCc3ccc([N+](=O)[O-])cc3)cc1)C(=O)NS(=O)(=O)c1ccc(Cl)c([N+](=O)[O-])c1)c(C)n2C(=O)c1ccc(Cl)cc1 | 510 | 2 to 3 | 5 to 6 | –
28 | COc1ccc(C[C@H](NC(=O)Cc2c(C)n(C(=O)c3ccc(Cl)cc3)c3ccc(OC)cc23)C(=O)NS(=O)(=O)c2ccc(Br)cc2)cc1 | > 5000 | – | – | –
29 | COc1ccc2c(c1)c(CC(=O)N[C@@H](Cc1ccc(OC(C)C)cc1)C(=O)NS(=O)(=O)c1ccc(Cl)c([N+](=O)[O-])c1)c(C)n2C(=O)c1ccc(Cl)cc1 | > 5000 | – | – | –
30 | COc1ccc2c(c1)c(CC(=O)N[C@@H](Cc1ccc(OCc3ccccc3)cc1)C(=O)NS(=O)(=O)c1ccc(Cl)c([N+](=O)[O-])c1)c(C)n2C(=O)c1ccc(Cl)cc1 | 520 | 2 to 3 | 5 to 6 | –
